Source: PubChem BioAssay
PGC1a Ac signal: compounds raising PGC1a acetylation signal, primary screen, PGC1a modulator project, cell-based, U2OS, AlphaScreen, signal-increasing mode. overnight. activation, % at 15.6 µM. 0.21% of 350,000 active. AID 651723, 2012;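 active = every replicate reaching activation of at least 50%, whatever the mean replicate activation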;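 note: hits raise the AlphaScreen acetylation signal above neutral controls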
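System: Flag-PGC1a/GCN5 U2OS cells | Quantity: 7000 cells/well | Times: Overnight compound treatment, 37 °C | Measured by: AlphaScreen proximity luminescence, anti-acetyl-lysine antibody | Dosing: One concentration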
* hit, by the source's call. The list is a sample of the results.

SMILES | PGC1a Ac signal
CC(C)C#Cc1ccc2c(c1)O[C@@H](CN(C)C(=O)C1CC1)[C@@H](C)CN([C@@H](C)CO)S2(=O)=O | -48
O=C(Cn1ncc(Cl)c(Cl)c1=O)c1ccc(Cl)cc1 | -85
COc1ccc(C2CCc3cc4c(cc3C2=NOC(C)=O)OCO4)cc1OC (stereo unspecified) | 56*
CC(C)C#Cc1cnc2c(c1)C(=O)N([C@H](C)CO)C[C@H](C)[C@H](CN(C)C(=O)CN1CCOCC1)O2 | -58
Cc1cc(N2CCN(C)CC2)nc(=S)[nH]1 | -53
Cc1cc(C)c(S(=O)(=O)Nc2ccccc2-c2ccccc2)c(C)c1 | 79*
CC1(C)CC(=O)C(N=Nc2cc(Cl)c(Cl)c(Cl)c2)=C(O)C1 | -48
CCC(CC)NC(=O)Cc1ccc(S(=O)(=O)N2CCOCC2)s1 | 52*
COc1ccc(C#Cc2cnc3c(c2)C(=O)N([C@H](C)CO)C[C@H](C)[C@H](CN(C)S(=O)(=O)c2cccc(F)c2)O3)cc1OC | 123*
COc1ccc2cc3cc(C(=O)NCc4cccs4)oc3nc2c1 | 70*
COc1ccc(C2c3c(oc4ccccc4c3=O)C(=O)N2CCN2CCOCC2)cc1OC (stereo unspecified) | -46
C[C@H]1CCCCO[C@H](CN(C)Cc2ccc3c(c2)OCO3)[C@@H](C)CN([C@@H](C)CO)C(=O)c2cc(NC(=O)Nc3ccc(C(F)(F)F)cc3)ccc2O1 | -79
CN(C)S(=O)(=O)c1cc(NC(=O)CN2CCc3ccccc32)ccc1Cl | -75
COc1cc(NC(=O)CCN2CCN(C)CC2)cc(OC)c1 | -50
O=C(CCl)N=c1sccn1Cc1ccc(Cl)cc1Cl | -66
COc1cccc(C(=O)c2c[nH]c(C(=O)NCc3cccnc3)c2)c1 | 86*
CO[C@H]1CN(C)C(=O)c2ccc(NS(=O)(=O)c3ccccc3)cc2OC[C@H](C)N(C(=O)NC(C)C)C[C@@H]1C | -59
Cc1cccc(-c2ccc3[nH]c4c(c3c2)CCN2C[C@@H]([C@H](C)O)[C@@H](N(C)C(=O)NC3CCCCC3)C[C@@H]42)c1 | -40
C=CC(=O)NC(C)(C)Cc1ccccc1 | -44
CCOC(=O)c1cn(-c2ccccc2)nc1-c1cccnc1 | 77*
CCN1CCN(Cc2ccc(NC(=O)c3cc(NC(=O)c4cncc(-c5ccc(C#N)cc5)c4)cc(OC)c3)cc2C(F)(F)F)CC1 | -86
CN(C)Cc1csc(NC(=O)Nc2ccccc2-c2ccccc2)n1 | 52*
C[C@@H]1CCCCO[C@H](CN(C)C(=O)NC2CCCCC2)[C@@H](C)CN([C@@H](C)CO)C(=O)c2cc(NC(=O)NC3CCCCC3)ccc2O1 | -45
C[C@H](CO)N1C[C@H](C)[C@H](CN(C)Cc2ccncc2)OCc2cn(nn2)CCCC1=O | -59
Cc1cc(C)cc(NC(=O)c2ccc([N+](=O)[O-])o2)c1 | 247*
SMILES | PGC1a Ac signal
CC(=O)c1c(-c2ccccc2)[nH]c2ccccc12 | 61*
COc1ccc(OC)c(C(=O)/C=C/c2ccccc2C(F)(F)F)c1 | -46
CCOC(=O)C1=C(NC(=O)c2ccc(Br)o2)Nc2ccccc2N=C1 | -42
CCOc1ccc(Nc2nc(NCc3ccco3)nc(N)c2[N+](=O)[O-])cc1 | -72
COc1ccc(-c2ccc(C3[C@@H]4CN(C(=O)Nc5cccc(F)c5)C[C@H]3N4)cc2)cc1 (stereo partly specified) | 64*
CC(C)c1ccc(NC(=O)c2ccc3c(c2)CCN3S(C)(=O)=O)cc1 | -82
COc1ccc(-c2cc(C(=O)N/N=C/c3cc(OC)c(OC)cc3OC)c3ccccc3n2)cc1 | -45
COc1ccc(CN(Cc2cc3ccc(C)cc3[nH]c2=O)Cc2nnnn2C2CCCC2)cc1 | -53
C[C@@H]1CCCCO[C@H](CN(C)C(=O)Cc2ccccc2)[C@H](C)CN([C@@H](C)CO)C(=O)c2cc(N(C)C)ccc2O1 | -54
Cc1ccc2nc(C)cc(OCC(=O)O)c2c1 | 59*
COC(=O)c1cccc(NC(=O)CSc2nc3cccnc3n2C)c1 | -53
O=C(N/N=C/C=C\c1ccccc1[N+](=O)[O-])c1cccnc1 | -42
CN(c1ccccc1)S(=O)(=O)c1ccc(Cl)nc1 | -44
Nc1nc(Nc2ccccc2)nc2ccccc12 | 52*
COc1ccc(NC(=O)N[C@H]2CC[C@H](CCn3cc(-c4ccccc4F)nn3)O[C@@H]2CO)cc1 | -69
Cc1cccc(NC(=O)CCC(=O)N/N=C/c2ccc(O)cc2O)c1 | 51*
O=C(NCC[C@@H]1CC[C@H](NS(=O)(=O)c2ccccc2)[C@@H](CO)O1)c1ccccc1F | -53
Cn1ncc2c(O/N=C(\N)c3ccc(C(C)(C)C)cc3)ncnc21 | -96
C=CS(=O)(=O)N(Cc1ccccc1Br)[C@H](CO)Cc1ccccc1 | -44
COC(=O)/C=C/c1cnc2ccccc2c1 | -43
O=C1C=CCCN1C(=O)/C=C/c1cccc(Br)c1 | -46
CC(=O)Oc1ccc(-c2csnn2)cc1 | -95
O=C(CSc1nc2ccccc2c(=O)n1CC1CCCO1)N1CCN(c2ccccc2)CC1 (stereo unspecified) | -42
COc1ccc(S(=O)(=O)N2c3ccc(F)cc3CCC2C)cc1 (stereo unspecified) | 120*
COc1ccc(CC2C(=O)NC(C)C(=O)N(C)C3Cc4ccc(cc4)Oc4cc(ccc4O)CC(C(=O)NC(C)C(=O)NC(C)C(=O)N2C)N(C)C3=O)cc1 (stereo unspecified) | -70
SMILES | PGC1a Ac signal
O=C(c1ccc(NC(=O)C2(c3ccccc3)CCOCC2)cc1)N1CCOCC1 | -41
CN(C)c1ccc(/C=C/c2ccc3c4ccccc4ccc3[n+]2-c2ccccc2)cc1 | -44
CCc1nc(SCC(=O)N2c3ccccc3Sc3ccccc32)c2ccccc2n1 | -43
COc1ccc(C(=O)N/N=C(/C)c2cccc(NC(=O)c3ccccc3F)c2)cc1 | -51
COc1ccccc1C(=O)Nc1nnc(CCc2ccccc2)s1 | 69*
CN(C)C(=O)C[C@H]1CC[C@@H](NC(=O)C2CCC2)[C@H](CO)O1 | -46
C=CCN(c1ccc(C(=O)Nc2ccc3c(c2)OCO3)cc1)S(C)(=O)=O | -93
CN1C(=O)c2ccccc2C(C(=O)O)C1c1cccc([N+](=O)[O-])c1 (stereo unspecified) | -44
O=C(CCc1nc2ccccc2c(=O)[nH]1)OCC(=O)N1CCc2ccccc21 | -53
C[C@@H]1CN([C@H](C)CO)C(=O)c2cc(NC(=O)CCCCCC(=O)Nc3ccccc3N)ccc2O[C@H]1CN(C)S(=O)(=O)c1ccc(Cl)cc1 | -60
O=C(N/N=C\c1ccc([N+](=O)[O-])o1)C1COc2ccccc2O1 (stereo unspecified) | 117*
CN(C)Cc1c(O)ccc2c1O/C(=C\C=C\c1ccccc1)C2=O | 79*
C[C@@H]1CN([C@@H](C)CO)C(=O)CCCn2cc(nn2)CO[C@H]1CN(C)Cc1ccncc1 | -51
O=C(Cc1ccccc1)N1CC[C@@H]2[C@H]1c1cc(C#Cc3ccccc3)ccc1N[C@@H]2CO | 64*
c1ccc(N2CCN(c3ccccc3)C2c2ccncc2)cc1 | -91
CC(C)CC(OC(=O)c1cccs1)C(=O)NCc1ccco1 (stereo unspecified) | 86*
